According to ChEMBL document CHEMBL3244326, “Synthesis and antiviral activity of certain thiazole C-nucleosides” (J Med Chem, 1977):
Calls of active or inactive are those of the source. The rule behind the calls is not given here.

Assays:
KB = test: Antiviral activity against type 13 rhinovirus infected in human KB cells assessed as reduction in cytopathic effect after 72 hrs incubation; format: functional, cell-based; settings: Human rhinovirus A13
In short: (§1)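 Human nasopharyngeal carcinoma (KB) cells infected with virus and tested at compound concentrations of 1000 to 1 ug/ml. After 72 h incubation at 37 °C, inhibition of viral cytopathic effect was scored by observation and expressed as a virus rating (VR). Values are the average of one to five tests.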

Human alphaherpesvirus 1 = test: Antiviral activity against type 1 herpes simplex virus type 1 infected in human KB cells assessed as reduction in cytopathic effect after 72 hrs incubation; format: functional, organism-based; in short: as §1
Ehrlich [1] = test: Inhibition of purine nucleotide biosynthesis in mouse Ehrlich ascites tumor cells assessed as inhibition of [14C]hypoxanthine into adenine nucleotides at 1 mM after 60 mins incubation; format: functional; settings: 1 h
In short: (§2)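 Ehrlich ascites tumor cell suspensions preincubated at 37 °C for 20 min with or without 1 mM compound. [14C]Hypoxanthine (55 µCi/µmol) then added to a final 0.1 mM, followed by 60 min more incubation. Adenine (AMP+ADP+ATP) and guanine (GMP+GDP+GTP) nucleotides separated by TLC on PEI-cellulose; % inhibition of label incorporation.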

Ehrlich [2] = test: Inhibition of purine nucleotide biosynthesis in mouse Ehrlich ascites tumor cells assessed as inhibition of [14C]hypoxanthine into guanine nucleotides at 1 mM after 60 mins incubation; format: functional; settings: 1 h; in short: as §2
Human respirovirus 1 [3] = test: Antiviral activity against type 1 parainfluenza virus infected in mouse assessed as mouse survival at 104 mg/kg, po thrice a day for 8 days after 1 hr viral infection; format: functional, organism-based; design: dose 104 mg/kg
In short: (§3)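 Sendai (type 1 parainfluenza) virus given intranasally to female mice (18-20 g). Oral dosing three times daily for 8 days, beginning 1 h post-inoculation; 10 infected mice per dose, with a carboxymethylcellulose placebo group. Survivors/total counted, with p values for the survivor increase.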

Human respirovirus 1 [4] = test: Antiviral activity against type 1 parainfluenza virus infected in mouse assessed as mouse mean death day at 104 mg/kg, po thrice a day for 8 days after 1 hr viral infection (reference value: 8.9 days); format: functional
Human respirovirus 1 [5] = test: Antiviral activity against type 1 parainfluenza virus infected in mouse assessed as mouse mean death day at 26 mg/kg, po thrice a day for 8 days after 1 hr viral infection (reference value: 8.9 days); format: functional
Mus musculus [6] = test: Toxicity in mouse assessed as survival at 104 mg/kg, po; format: organism-based; design: dose 104 mg/kg, route oral; settings: in vivo
In short: (§4)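 Uninfected toxicity-control mice, 5 per dose, received compound by the oral route alongside the infected groups. Survivors/total recorded, and weight gain was observed.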

Human respirovirus 1 [7] = test: Antiviral activity against type 1 parainfluenza virus infected in mouse assessed as mouse mean death day at 52 mg/kg, po thrice a day for 8 days after 1 hr viral infection (reference value: 8.9 days); format: functional
Mus musculus [8] = test: Toxicity in mouse assessed as survival at 99 mg/kg, po; format: organism-based; design: dose 99 mg/kg, route oral; settings: in vivo; in short: as §4
Human respirovirus 1 [9] = test: Antiviral activity against type 1 parainfluenza virus infected in mouse assessed as mouse mean death day at 49.5 mg/kg, po thrice a day for 8 days after 1 hr viral infection (reference value: 8.9 days); format: functional
Human respirovirus 1 [10] = test: Antiviral activity against type 1 parainfluenza virus infected in mouse assessed as mouse mean death day at 99 mg/kg, po thrice a day for 8 days after 1 hr viral infection (reference value: 8.9 days); format: functional
Mus musculus [11] = test: Toxicity in mouse assessed as survival at 77.5 mg/kg, po; format: organism-based; design: dose 77.5 mg/kg, route oral; settings: in vivo; in short: as §4
Human respirovirus 1 [12] = test: Antiviral activity against type 1 parainfluenza virus infected in mouse assessed as mouse mean death day at 155 mg/kg, po thrice a day for 8 days after 1 hr viral infection (reference value: 8.9 days); format: functional
Human respirovirus 1 [13] = test: Antiviral activity against type 1 parainfluenza virus infected in mouse assessed as mouse survival at 77.5 mg/kg, po thrice a day for 8 days after 1 hr viral infection; format: functional, organism-based; design: dose 77.5 mg/kg; in short: as §3
Human respirovirus 1 [14] = test: Antiviral activity against type 1 parainfluenza virus infected in mouse assessed as mouse survival at 155 mg/kg, po thrice a day for 8 days after 1 hr viral infection; format: functional, organism-based; design: dose 155 mg/kg; in short: as §3
Mus musculus [15] = test: Toxicity in mouse assessed as survival at 155 mg/kg, po; format: organism-based; design: dose 155 mg/kg, route oral; settings: in vivo; in short: as §4
Human respirovirus 1 [16] = test: Antiviral activity against type 1 parainfluenza virus infected in mouse assessed as mouse mean death day at 77.5 mg/kg, po thrice a day for 8 days after 1 hr viral infection (reference value: 8.9 days); format: functional
Human respirovirus 1 [17] = test: Antiviral activity against type 1 parainfluenza virus infected in mouse assessed as mouse mean death day at 38.8 mg/kg, po thrice a day for 8 days after 1 hr viral infection (reference value: 8.9 days); format: functional
Human respirovirus 1 [18] = test: Antiviral activity against type 1 parainfluenza virus infected in mouse assessed as mouse survival at 38.8 mg/kg, po thrice a day for 8 days after 1 hr viral infection; format: functional, organism-based; design: dose 38.8 mg/kg; in short: as §3

Compound | Activity (KB) | Activity (Human alphaherpesvirus 1) | inhibition at 1000 µM (Ehrlich [1]) [%] | inhibition at 1000 µM (Ehrlich [2]) [%] | also measured
C[C@H]1O[C@@H](c2nc(C(N)=O)cs2)[C@H](O)[C@@H]1O | inactive | inactive | 0 | 0 | –
NC(=O)c1csc([C@@H]2O[C@H](CO)[C@@H](O)[C@H]2O)n1 [TIAZOFURIN] | Active | Active | 0 | 69 | Survival (Human respirovirus 1 [3]): Active; Time (Human respirovirus 1 [4]): 12.3 days; Time (Human respirovirus 1 [5]): 10.9 days; Activity (Mus musculus [6]): Non-toxic; Time (Human respirovirus 1 [7]): 11 days
NC(=O)c1csc(-c2ccc(CO)o2)n1 | inactive | inactive | 0 | 0 | –
NC(=O)c1ncn([C@@H]2O[C@H](CO)[C@@H](O)[C@H]2O)n1 [RIBAVIRIN] | – | – | – | – | Activity (Mus musculus [8]): Non-toxic; Time (Human respirovirus 1 [9]): 12 days; Time (Human respirovirus 1 [10]): 10 days
CC(=O)OC[C@H]1O[C@@H](c2nc(C(N)=O)cs2)[C@H](OC(C)=O)[C@@H]1OC(C)=O | inactive | Active | 0 | 42 | Activity (Mus musculus [11]): Non-toxic; Time (Human respirovirus 1 [12]): 8.6 days; Survival (Human respirovirus 1 [13]): Active; Survival (Human respirovirus 1 [14]): Active; Activity (Mus musculus [15]): Non-toxic; Time (Human respirovirus 1 [16]): 11.9 days; Time (Human respirovirus 1 [17]): 11 days; Survival (Human respirovirus 1 [18]): Active
NC(=S)c1csc([C@@H]2O[C@H](CO)[C@@H](O)[C@H]2O)n1 | inactive | inactive | 0 | 12 | –
NC(=O)c1cnc([C@@H]2O[C@H](CO)[C@@H](O)[C@H]2O)s1 | inactive | inactive | 1 | 6.8 | –
